Results from ChEMBL document CHEMBL4689842, “EUbOPEN Chemogenomics Library wave 1” (2021).
Values joined by “and” are separate entries in the source; they are usually repeats but may differ in a detail not shown here. Equal values may be shown once.

Test system: Fibroblast
Assay: Multiplex assay against human fibroblast
Format: toxicity, cell-based
Outline: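 Tubulin, mitochondrial-mass and membrane-permeability phenotypes are per cents of healthy-nucleus cells. Cells were gated by CellPathfinder machine learning into Hoechst high-intensity objects or normal cells, normal cells into healthy, pyknosed or fragmented nuclei, and pyknosed cells into mitotic or apoptotic. Before that, live cells stained at seeding with Hoechst33342, BioTracker Green Microtubule Cytoskeleton Dye, MitoTracker Red and Annexin V Alexa Fluor 680 were imaged on a CQ1 microscope at 37°C and 5% CO2 after compound addition.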

[1] = 12 h, 1 µM, compound concentration 1 uM, replicate 1
[2] = 12 h, 1 µM, compound concentration 1 uM, replicate 2
[3] = 12 h, 10 µM, compound concentration 10 uM, replicate 1
[4] = 12 h, 10 µM, compound concentration 10 uM, replicate 2
[5] = 24 h, 1 µM, compound concentration 1 uM, replicate 1
[6] = 24 h, 1 µM, compound concentration 1 uM, replicate 2
[7] = 24 h, 10 µM, compound concentration 10 uM, replicate 1
[8] = 24 h, 10 µM, compound concentration 10 uM, replicate 2
[9] = 48 h, 10 µM, compound concentration 10 uM, replicate 1
[10] = 48 h, 10 µM, compound concentration 10 uM, replicate 2
[11] = 48 h, 1 µM, compound concentration 1 uM, replicate 1
[12] = 48 h, 1 µM, compound concentration 1 uM, replicate 2

## CN[C@@H]1C[C@H]2O[C@@](C)([C@@H]1OC)n1c3ccccc3c3c4c(c5c6ccccc6n2c5c31)C(=O)NC4 [STAUROSPORINE]
[1]
  Population Apoptotic (%): 75%
  Population Fragmented Nuclei (%): 41%
  Population Healthy Nuclei (%): 14%
  Population Hoechst High Intensity Objects (%): 31%
  Population Membrane Permeable-Phenotype (%): 13%
  Population Mitochondria Different-Phenotype (%): 2%
  Population Mitotic Cells (%): 24%
  Population Normal (%): 68%
  Population Pyknosed Nuclei (%): 43%
  Population Tubulin-Different-Phenotype (%): 10%
[2]
  Population Apoptotic (%): 71%
  Population Fragmented Nuclei (%): 48%
  Population Healthy Nuclei (%): 19%
  Population Hoechst High Intensity Objects (%): 46%
  Population Membrane Permeable-Phenotype (%): 47%
  Population Mitochondria Different-Phenotype (%): 11%
  Population Mitotic Cells (%): 28%
  Population Normal (%): 53%
  Population Pyknosed Nuclei (%): 32%
  Population Tubulin-Different-Phenotype (%): 11%
[3]
  Population Apoptotic (%): 84% and 63% and 86%
  Population Fragmented Nuclei (%): 30% and 31% and 36%
  Population Healthy Nuclei (%): 9% and 21% and 10%
  Population Hoechst High Intensity Objects (%): 26% and 29% and 21%
  Population Mitochondria Different-Phenotype (%): 0% and 3% and 5%
  Population Mitotic Cells (%): 15% and 36% and 13%
  Population Normal (%): 73%
  Population Pyknosed Nuclei (%): 59% and 46% and 52%
  Population Tubulin-Different-Phenotype (%): 15% and 5%
[4]
  Population Apoptotic (%): 77% and 73%
  Population Fragmented Nuclei (%): 48% and 26% and 42%
  Population Healthy Nuclei (%): 14% and 15% and 12%
  Population Hoechst High Intensity Objects (%): 43% and 15%
  Population Mitotic Cells (%): 22% and 26%
  Population Normal (%): 56% and 84%
  Population Pyknosed Nuclei (%): 37% and 57% and 45%
[5]
  Population Apoptotic (%): 85%
  Population Fragmented Nuclei (%): 61%
  Population Healthy Nuclei (%): 2%
  Population Hoechst High Intensity Objects (%): 21%
  Population Membrane Permeable-Phenotype (%): 16%
  Population Mitochondria Different-Phenotype (%): 0%
  Population Mitotic Cells (%): 14%
  Population Pyknosed Nuclei (%): 35%
  Population Tubulin-Different-Phenotype (%): 16%
[6]
  Population Apoptotic (%): 74%
  Population Fragmented Nuclei (%): 58%
  Population Healthy Nuclei (%): 11%
  Population Hoechst High Intensity Objects (%): 34%
  Population Membrane Permeable-Phenotype (%): 30%
  Population Mitochondria Different-Phenotype (%): 10%
  Population Mitotic Cells (%): 25%
  Population Normal (%): 65%
  Population Pyknosed Nuclei (%): 30%
  Population Tubulin-Different-Phenotype (%): 0%
[7]
  Population Apoptotic (%): 92% and 84% and 87%
  Population Fragmented Nuclei (%): 51% and 58% and 59%
  Population Healthy Nuclei (%): 6% and 7%
  Population Hoechst High Intensity Objects (%): 18% and 20% and 22%
  Population Membrane Permeable-Phenotype (%): 30% and 25% and 11%
  Population Mitochondria Different-Phenotype (%): 0% and 3%
  Population Mitotic Cells (%): 7% and 15% and 12%
  Population Normal (%): 81% and 79% and 77%
  Population Pyknosed Nuclei (%): 41% and 34%
[8]
  Population Apoptotic (%): 72% and 88% and 77%
  Population Healthy Nuclei (%): 20% and 46% and 37%
  Population Hoechst High Intensity Objects (%): 38% and 27% and 26%
  Population Membrane Permeable-Phenotype (%): 47% and 100% and 92%
  Population Mitotic Cells (%): 27% and 11% and 22%
  Population Normal (%): 61% and 72% and 73%
  Population Pyknosed Nuclei (%): 26% and 36% and 38%
[9]
  Population Apoptotic (%): 88% and 84%
  Population Fragmented Nuclei (%): 60% and 64%
  Population Healthy Nuclei (%): 14% and 23%
  Population Hoechst High Intensity Objects (%): 34% and 36%
  Population Membrane Permeable-Phenotype (%): 40% and 37%
  Population Mitochondria Different-Phenotype (%): 6% and 16%
  Population Mitotic Cells (%): 11% and 15%
  Population Normal (%): 65% and 63%
  Population Pyknosed Nuclei (%): 25% and 12%
  Population Tubulin-Different-Phenotype (%): 53% and 54%
[10]
  Population Apoptotic (%): 91% and 83%
  Population Fragmented Nuclei (%): 79% and 82%
  Population Healthy Nuclei (%): 10% and 8%
  Population Hoechst High Intensity Objects (%): 44% and 33%
  Population Membrane Permeable-Phenotype (%): 33% and 58%
  Population Mitochondria Different-Phenotype (%): 8% and 0%
  Population Mitotic Cells (%): 8% and 16%
  Population Normal (%): 55% and 66%
  Population Pyknosed Nuclei (%): 10% and 8%
  Population Tubulin-Different-Phenotype (%): 58% and 66%

## O=C1NC(=O)C(c2cnc3ccccn23)=C1c1cn2c3c(cc(F)cc13)CN(C(=O)N1CCCCC1)CC2 [LY-2090314]
[1]
  Population Apoptotic (%): 60%
  Population Fragmented Nuclei (%): 16%
  Population Healthy Nuclei (%): 32%
  Population Hoechst High Intensity Objects (%): 11%
  Population Membrane Permeable-Phenotype (%): 29%
  Population Mitochondria Different-Phenotype (%): 22%
  Population Mitotic Cells (%): 40%
  Population Normal (%): 88%
  Population Pyknosed Nuclei (%): 51%
  Population Tubulin-Different-Phenotype (%): 89%
  Total Cell Count: 166
[2]
  Population Apoptotic (%): 80%
  Population Fragmented Nuclei (%): 3%
  Population Healthy Nuclei (%): 87%
  Population Hoechst High Intensity Objects (%): 12%
  Population Membrane Permeable-Phenotype (%): 6%
  Population Mitochondria Different-Phenotype (%): 16%
  Population Mitotic Cells (%): 20%
  Population Normal (%): 87%
  Population Pyknosed Nuclei (%): 9%
  Population Tubulin-Different-Phenotype (%): 22%
  Total Cell Count: 85
[3]
  Population Apoptotic (%): 61%
  Population Fragmented Nuclei (%): 23%
  Population Healthy Nuclei (%): 31%
  Population Hoechst High Intensity Objects (%): 6%
  Population Membrane Permeable-Phenotype (%): 50%
  Population Mitochondria Different-Phenotype (%): 26%
  Population Mitotic Cells (%): 38%
  Population Normal (%): 93%
  Population Pyknosed Nuclei (%): 44%
  Population Tubulin-Different-Phenotype (%): 86%
  Total Cell Count: 101
[4]
  Population Apoptotic (%): 100%
  Population Fragmented Nuclei (%): 9%
  Population Healthy Nuclei (%): 74%
  Population Hoechst High Intensity Objects (%): 10%
  Population Membrane Permeable-Phenotype (%): 40%
  Population Mitochondria Different-Phenotype (%): 96%
  Population Mitotic Cells (%): 0%
  Population Normal (%): 89%
  Population Pyknosed Nuclei (%): 16%
  Population Tubulin-Different-Phenotype (%): 96%
  Total Cell Count: 63
[5]
  Population Apoptotic (%): 64%
  Population Fragmented Nuclei (%): 25%
  Population Healthy Nuclei (%): 36%
  Population Hoechst High Intensity Objects (%): 7%
  Population Membrane Permeable-Phenotype (%): 26%
  Population Mitochondria Different-Phenotype (%): 17%
  Population Mitotic Cells (%): 35%
  Population Normal (%): 92%
  Population Pyknosed Nuclei (%): 38%
  Population Tubulin-Different-Phenotype (%): 86%
  Total Cell Count: 156
[6]
  Population Apoptotic (%): 80%
  Population Fragmented Nuclei (%): 4%
  Population Healthy Nuclei (%): 87%
  Population Hoechst High Intensity Objects (%): 13%
  Population Membrane Permeable-Phenotype (%): 7%
  Population Mitochondria Different-Phenotype (%): 22%
  Population Mitotic Cells (%): 20%
  Population Normal (%): 86%
  Population Pyknosed Nuclei (%): 8%
  Population Tubulin-Different-Phenotype (%): 18%
  Total Cell Count: 82
[7]
  Population Apoptotic (%): 70%
  Population Fragmented Nuclei (%): 24%
  Population Healthy Nuclei (%): 34%
  Population Hoechst High Intensity Objects (%): 11%
  Population Membrane Permeable-Phenotype (%): 41%
  Population Mitochondria Different-Phenotype (%): 58%
  Population Mitotic Cells (%): 29%
  Population Normal (%): 88%
  Population Pyknosed Nuclei (%): 41%
  Population Tubulin-Different-Phenotype (%): 87%
  Total Cell Count: 102
[8]
  Population Apoptotic (%): 81%
  Population Fragmented Nuclei (%): 11%
  Population Healthy Nuclei (%): 64%
  Population Hoechst High Intensity Objects (%): 4%
  Population Membrane Permeable-Phenotype (%): 37%
  Population Mitochondria Different-Phenotype (%): 96%
  Population Mitotic Cells (%): 18%
  Population Normal (%): 95%
  Population Pyknosed Nuclei (%): 24%
  Population Tubulin-Different-Phenotype (%): 96%
  Total Cell Count: 72
[11]
  Population Apoptotic (%): 79%
  Population Fragmented Nuclei (%): 36%
  Population Healthy Nuclei (%): 22%
  Population Hoechst High Intensity Objects (%): 6%
  Population Membrane Permeable-Phenotype (%): 14%
  Population Mitochondria Different-Phenotype (%): 25%
  Population Mitotic Cells (%): 20%
  Population Normal (%): 93%
  Population Pyknosed Nuclei (%): 41%
  Population Tubulin-Different-Phenotype (%): 85%
  Total Cell Count: 127
[12]
  Population Apoptotic (%): 75%
  Population Fragmented Nuclei (%): 55%
  Population Healthy Nuclei (%): 29%
  Population Hoechst High Intensity Objects (%): 8%
  Population Membrane Permeable-Phenotype (%): 26%
  Population Mitochondria Different-Phenotype (%): 26%
  Population Mitotic Cells (%): 25%
  Population Normal (%): 91%
  Population Pyknosed Nuclei (%): 15%
  Population Tubulin-Different-Phenotype (%): 69%
  Total Cell Count: 86
[9]
  Population Apoptotic (%): 73%
  Population Fragmented Nuclei (%): 28%
  Population Healthy Nuclei (%): 25%
  Population Hoechst High Intensity Objects (%): 15%
  Population Membrane Permeable-Phenotype (%): 28%
  Population Mitochondria Different-Phenotype (%): 57%
  Population Mitotic Cells (%): 26%
  Population Normal (%): 84%
  Population Pyknosed Nuclei (%): 46%
  Population Tubulin-Different-Phenotype (%): 71%
  Total Cell Count: 97
[10]
  Population Apoptotic (%): 93%
  Population Fragmented Nuclei (%): 10%
  Population Healthy Nuclei (%): 61%
  Population Hoechst High Intensity Objects (%): 16%
  Population Membrane Permeable-Phenotype (%): 5%
  Population Mitochondria Different-Phenotype (%): 85%
  Population Mitotic Cells (%): 6%
  Population Normal (%): 83%
  Population Pyknosed Nuclei (%): 27%
  Population Tubulin-Different-Phenotype (%): 85%
  Total Cell Count: 66
